IC50 and inhibition data for 27 molecules are collected here from ChEMBL document CHEMBL4308898, “Synthesis and biological evaluation of arylpiperazine derivatives as potential anti-prostate cancer agents” (Bioorg Med Chem, 2019).

Active and inactive are the calls of the source. The calls are words filed in the database; no cut-off is given here. A value given as a limit tells only on which side of the number the result lay.

The test system of one assay is LNCaP. Kind of assay: Antiproliferative activity against human LNCAP cells after 24 hrs by CCK-8 assay. It counts as functional, cell-based. Put shortly: (§1)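 Media with 10% FBS plus penicillin/streptomycin: RPMI1640 (DU145), F12 (LNCaP), DMEM (PC-3). Log-phase cells seeded at 1 × 10^5 cells/mL and grown 24 h at 37 °C, 5% CO2, then given various compound concentrations for 24 h. CCK-8 added for 1 h, absorbance read at 450 nm. Inhibition = (1 − OD treated/OD control) × 100%. IC50 from linear regression; three independent experiments.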
A general note: Formazan colour is commonly taken as a measure of viable cells.

Assay [1] deals with T1, Androgen receptor (Homo sapiens) (UniProt P10275).
T1 sequence (whole entry): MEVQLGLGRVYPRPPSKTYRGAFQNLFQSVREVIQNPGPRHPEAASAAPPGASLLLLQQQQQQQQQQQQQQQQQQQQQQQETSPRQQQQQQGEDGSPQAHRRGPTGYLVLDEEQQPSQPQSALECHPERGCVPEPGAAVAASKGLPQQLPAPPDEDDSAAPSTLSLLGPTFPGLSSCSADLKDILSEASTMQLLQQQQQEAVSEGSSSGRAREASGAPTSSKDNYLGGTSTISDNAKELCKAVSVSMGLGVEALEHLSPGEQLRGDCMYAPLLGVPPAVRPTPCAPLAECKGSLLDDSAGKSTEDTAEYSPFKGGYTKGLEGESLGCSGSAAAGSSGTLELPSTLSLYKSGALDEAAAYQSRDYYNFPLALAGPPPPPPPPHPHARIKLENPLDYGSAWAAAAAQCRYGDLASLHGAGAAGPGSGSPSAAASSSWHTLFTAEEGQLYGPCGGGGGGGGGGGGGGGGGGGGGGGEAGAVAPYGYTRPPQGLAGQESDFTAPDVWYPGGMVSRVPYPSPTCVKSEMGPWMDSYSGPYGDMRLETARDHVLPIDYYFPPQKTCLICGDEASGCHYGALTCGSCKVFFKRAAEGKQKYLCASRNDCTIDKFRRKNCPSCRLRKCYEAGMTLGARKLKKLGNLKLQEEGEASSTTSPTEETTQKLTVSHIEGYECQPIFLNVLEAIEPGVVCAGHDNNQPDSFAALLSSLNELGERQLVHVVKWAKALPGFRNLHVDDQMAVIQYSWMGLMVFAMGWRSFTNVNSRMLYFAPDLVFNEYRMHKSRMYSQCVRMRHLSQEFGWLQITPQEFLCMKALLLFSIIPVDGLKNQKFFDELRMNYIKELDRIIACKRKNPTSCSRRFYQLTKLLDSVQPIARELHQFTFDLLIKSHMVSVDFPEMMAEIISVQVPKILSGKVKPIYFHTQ
As to conditions: at 10 µM.

In the next assay the test system is PC-3. The experiment in a line: Antiproliferative activity against human PC3 cells after 24 hrs by CCK-8 assay. It counts as functional, cell-based. Conditions: PC-3, 24 h. The procedure, abridged:
as §1

Another assay deals with DU-145. Kind of assay: Antiproliferative activity against human DU145 cells after 24 hrs by CCK-8 assay. Format: functional, cell-based. As to conditions: DU-145, 24 h. Put shortly: as §1
Another assay relates to RWPE-1. The experiment in a line: Antiproliferative activity against human RWPE1 cells after 24 hrs by CCK-8 assay. Format: cell-based. As to conditions: RWPE-1, 24 h. The procedure, abridged:
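RWPE-1 grown in DMEM with 10% FBS, penicillin 100 U/mL and streptomycin 0.1 mg/mL at 37 °C, 5% CO2. Log-phase cells seeded at 1 × 10^5 cells/mL, cultured 24 h, then exposed to various compound concentrations for 24 h. CCK-8 added, 1 h at 37 °C, absorbance read at 450 nm. Inhibition = (1 − OD treated/OD control) × 100%. IC50 by linear regression of concentration-response curves. Three independent experiments.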

A further assay has as its target T2, Androgen receptor (Rattus norvegicus, UniProt P15207).
T2 sequence (P15207 whole entry): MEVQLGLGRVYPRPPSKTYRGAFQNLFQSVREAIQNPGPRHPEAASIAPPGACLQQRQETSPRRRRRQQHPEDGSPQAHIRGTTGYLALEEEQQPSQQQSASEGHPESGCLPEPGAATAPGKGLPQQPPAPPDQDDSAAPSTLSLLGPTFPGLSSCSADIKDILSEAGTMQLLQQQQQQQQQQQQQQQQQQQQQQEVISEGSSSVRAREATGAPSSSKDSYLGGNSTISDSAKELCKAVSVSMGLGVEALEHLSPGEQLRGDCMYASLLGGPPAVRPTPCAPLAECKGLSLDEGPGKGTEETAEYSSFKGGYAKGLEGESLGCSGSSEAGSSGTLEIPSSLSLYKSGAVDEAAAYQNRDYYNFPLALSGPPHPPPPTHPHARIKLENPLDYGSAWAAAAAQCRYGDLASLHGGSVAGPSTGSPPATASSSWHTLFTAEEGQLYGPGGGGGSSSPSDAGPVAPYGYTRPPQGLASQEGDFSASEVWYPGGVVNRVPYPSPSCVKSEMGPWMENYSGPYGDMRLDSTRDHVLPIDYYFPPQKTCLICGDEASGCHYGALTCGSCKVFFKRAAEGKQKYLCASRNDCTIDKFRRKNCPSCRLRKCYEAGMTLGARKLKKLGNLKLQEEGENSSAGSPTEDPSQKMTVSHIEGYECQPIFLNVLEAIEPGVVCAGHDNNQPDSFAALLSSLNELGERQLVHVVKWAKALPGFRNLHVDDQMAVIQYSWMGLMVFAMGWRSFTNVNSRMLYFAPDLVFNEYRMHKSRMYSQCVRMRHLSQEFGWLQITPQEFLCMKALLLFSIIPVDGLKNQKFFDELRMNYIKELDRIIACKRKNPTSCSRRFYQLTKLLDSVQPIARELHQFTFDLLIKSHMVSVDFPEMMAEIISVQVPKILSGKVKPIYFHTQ
The experiment in a line: Displacement of fluormone-AL Green from His-tagged/GST-fused recombinant rat androgen receptor LBD expressed in insect cells measured after 4 hrs by fluorescence polarization assay. In general terms: In fluorescence polarisation assays a small probe gives low polarisation when free and higher when bound to something large.

As a reminder, the IC50 is the concentration that gives 50% inhibition. Usually inhibition stands for the percentage by which the read-out fell short of the control.

As to `c1ccc(OCCc2ccc(CN3CCN(c4ccccc4)CC3)cc2)cc1`, the half-maximal inhibitory concentration (IC50) was 6.67 µM in the assay with LNCaP, 8.2 µM in the assay on PC-3, 9.82 µM with DU-145 and greater than 50 µM in the assay with RWPE-1. This molecule also registered an inhibition in assay [1] of 40.6%.
As to `N#Cc1ccc(OCCc2ccc(CN3CCN(c4ccccc4)CC3)cc2)cc1`, the IC50 was 43.6 µM in the assay with LNCaP; 4.22 µM on Androgen receptor; 1.05 µM in the assay on PC-3; 46.2 µM in the assay on DU-145; greater than 50 µM with RWPE-1. In assay [1], this molecule had an inhibition of 47.2%.
Consider `Cc1ccc(OCCc2ccc(CN3CCN(c4ccccc4)CC3)cc2)cc1C`, for which the IC50 is 17.6 µM in the assay with LNCaP, 6.72 µM in the assay with PC-3, 15.6 µM in the assay with DU-145 and 12.3 µM in the assay with RWPE-1.
In turn, `COc1ccccc1N1CCN(CC(O)COc2cccc3ccccc23)CC1` (stereo not drawn) [NAFTOPIDIL] yielded an IC50 with RWPE-1 greater than 50 µM.
Take `FC(F)(F)c1ccccc1OCCc1ccc(CN2CCN(c3ccccc3)CC2)cc1`: the half-inhibitory concentration (IC50) in the assay with LNCaP is 32.2 µM; in the assay on PC-3 it was greater than 50 µM; in the assay on DU-145 it was 9.43 µM; with RWPE-1, greater than 50 µM.
For the molecule `Cc1ccc(OCCc2ccc(CN3CCN(c4ccccc4)CC3)cc2)cc1`, the half-inhibitory concentration (IC50) in the assay with LNCaP is 5.62 µM; at Androgen receptor it was 3.66 µM; with PC-3 it was 1.47 µM; in the assay on DU-145, 10.1 µM; in the assay with RWPE-1, greater than 50 µM. Besides, the inhibition in assay [1] was 54.7%.
Consider `c1ccc(N2CCN(Cc3ccc(CCOc4cccc5c4CCCC5)cc3)CC2)cc1`, for which the IC50 with LNCaP was found to be 19.3 µM; in the assay with PC-3, 17.7 µM; in the assay with DU-145 it was 12.2 µM; in the assay on RWPE-1 it was 27.8 µM.
`Cc1cc(C)cc(OCCc2ccc(CN3CCN(c4ccccc4)CC3)cc2)c1`: the IC50 worked out at 7.43 µM in the assay with LNCaP, 2.99 µM in the assay with PC-3, 3.44 µM with DU-145 and 4.86 µM in the assay with RWPE-1. In addition, the inhibition in assay [1] is 16.7%.
With `N#Cc1ccc(OCCc2ccc(CN3CCN(c4ccccc4)CC3)cc2)c(F)c1`, the concentration for half-maximal inhibition (IC50) in the assay on LNCaP is greater than 50 µM; with PC-3 it was greater than 50 µM; in the assay on DU-145, 0.77 µM; in the assay with RWPE-1 it was greater than 50 µM. The molecule further had an inhibition in assay [1] of 24.5%.
In the case of `Brc1ccc(OCCc2ccc(CN3CCN(c4ccccc4)CC3)cc2)cc1`, the IC50 in the assay with LNCaP is 13.5 µM; in the assay with PC-3, 6.69 µM; in the assay on DU-145, 10.1 µM; in the assay with RWPE-1, 15.7 µM.
Take `Fc1ccc(OCCc2ccc(CN3CCN(c4ccccc4)CC3)cc2)cc1`: the IC50 with LNCaP was determined as 7.83 µM; in the assay on PC-3 it was 5.7 µM; with DU-145, 6.86 µM; in the assay on RWPE-1 it was 4.62 µM. This molecule also gave an inhibition in assay [1] of 35.1%.
Turning to `c1ccc(N2CCN(Cc3ccc(CCOc4cccc5ccccc45)cc3)CC2)cc1`, the IC50 in the assay on LNCaP was determined as 8.92 µM; in the assay with PC-3 it was 4.72 µM; in the assay with DU-145, 16 µM; in the assay with RWPE-1, 12.2 µM. Further, the inhibition in assay [1] was found to be 32.5%.
Turning to `CC(C)(C)c1ccc(OCCc2ccc(CN3CCN(c4ccccc4)CC3)cc2)cc1`, the IC50 in the assay on LNCaP stood at 17.9 µM; with PC-3, 4.86 µM; in the assay on DU-145 it was 28 µM; in the assay on RWPE-1, 21.1 µM.
As to `Clc1ccc(OCCc2ccc(CN3CCN(c4ccccc4)CC3)cc2)cc1Cl`, the IC50 in the assay on LNCaP was 19.8 µM; in the assay with PC-3, 23 µM; in the assay on DU-145, 5.36 µM; in the assay with RWPE-1, greater than 50 µM. In assay [1], the inhibition is 41.1%.
With `c1ccc(N2CCN(Cc3ccc(CCOc4ccc5c(c4)CCCC5)cc3)CC2)cc1`, the half-maximal inhibitory concentration (IC50) in the assay with LNCaP was greater than 50 µM; in the assay with PC-3 it was greater than 50 µM; in the assay on DU-145, 40.4 µM; with RWPE-1 it was greater than 50 µM.
On to `CCOc1ccc(OCCc2ccc(CN3CCN(c4ccccc4)CC3)cc2)cc1`, for which the IC50 in the assay with LNCaP is greater than 50 µM; in the assay with PC-3 it was greater than 50 µM; in the assay with DU-145, 14.2 µM; with RWPE-1, greater than 50 µM.
`CC(C)c1ccc(OCCc2ccc(CN3CCN(c4ccccc4)CC3)cc2)cc1`: the IC50 in the assay on LNCaP is greater than 50 µM; in the assay with PC-3, greater than 50 µM; in the assay on DU-145, 6.4 µM; with RWPE-1, greater than 50 µM. For the same molecule, the inhibition in assay [1] was found to be 40.2%.
For the molecule `Cc1ccccc1OCCc1ccc(CN2CCN(c3ccccc3)CC2)cc1`, the IC50 in the assay with LNCaP is 34.9 µM; in the assay on PC-3, 15.1 µM; in the assay on DU-145 it was 29.2 µM; in the assay on RWPE-1 it was greater than 50 µM.
Take `Clc1cc(Cl)cc(OCCc2ccc(CN3CCN(c4ccccc4)CC3)cc2)c1`: the half-inhibitory concentration (IC50) in the assay with LNCaP stood at 19.4 µM; with PC-3, 10.1 µM; in the assay with DU-145, 13.2 µM; in the assay on RWPE-1 it was 47.2 µM.
As for `Clc1ccc(OCCc2ccc(CN3CCN(c4ccccc4)CC3)cc2)cc1`, the 50% inhibitory concentration (IC50) with LNCaP was found to be 8.64 µM; with PC-3 it was 3.59 µM; in the assay with DU-145, 9.2 µM; in the assay with RWPE-1, 4.76 µM. This molecule also returned an inhibition in assay [1] of 32.4%.
Taken in the same sequence, the figures for `N#Cc1ccccc1OCCc1ccc(CN2CCN(c3ccccc3)CC2)cc1` were greater than 50 µM, greater than 50 µM, 2.51 µM, greater than 50 µM and 32.1%.
Take `Brc1ccccc1OCCc1ccc(CN2CCN(c3ccccc3)CC2)cc1`: the IC50 in the assay with LNCaP is 41.9 µM; with PC-3, greater than 50 µM; in the assay with DU-145 it was 11.6 µM; in the assay with RWPE-1, greater than 50 µM.
With `COc1ccccc1OCCc1ccc(CN2CCN(c3ccccc3)CC2)cc1`, the IC50 with LNCaP, in the assay on PC-3, in the assay on DU-145 and with RWPE-1 was greater than 50 µM throughout.
On to `Fc1ccccc1OCCc1ccc(CN2CCN(c3ccccc3)CC2)cc1`, for which the IC50 is 17.8 µM with LNCaP, 48.8 µM in the assay with PC-3, 7.21 µM in the assay on DU-145 and 19.7 µM in the assay on RWPE-1.
In the case of `C[C@]12C=CC3=C4CCC(=O)C=C4CC[C@H]3[C@@H]1CC[C@@]2(C)O`, the inhibition entry in assay [1] is “inactive”.
For the molecule `CC(C)(C)NC(=O)[C@H]1CC[C@H]2[C@@H]3CC[C@H]4NC(=O)C=C[C@]4(C)[C@H]3CC[C@]12C` [FINASTERIDE], the figures for the IC50 in the assay on LNCaP and with DU-145 were 13.5 µM and 14.5 µM, respectively.
As for `Clc1ccccc1OCCc1ccc(CN2CCN(c3ccccc3)CC2)cc1`, the 50% inhibitory concentration (IC50) was greater than 50 µM in the assay on LNCaP, greater than 50 µM with PC-3, 38.6 µM in the assay on DU-145 and greater than 50 µM in the assay on RWPE-1.
